B1: NELF-E aptamer (parent)
chain: CCCAACGACUGCCGAGCGAGAUUACGCUUGAGCGCCCCACUGAGGAUGCCCACGGGCGAUUGGGGCACGG

Variants of: B1
Experiment: HiTS-RAP
Details: with NELF-E (Drosophila)
Procedure, shortened: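 Aptamer DNA templates carrying a T7 promoter and ter site were sequenced on an Illumina GAIIx flowcell, then transcribed in situ by T7 RNA polymerase and halted by GST-Tus (30 minutes, 37°C). Clusters were imaged after 30-minute room-temperature equilibration with NELF-E-mOrange at 0.064 to 1000 nM in HEPES binding buffer, and only the first binding curve was used. Intensities were normalised to sequencing intensity and averaged per sequence. Kd came from weighted Hill fits, keeping fits with variance below 1,000,000.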
Variant CCCAACGACUGCCGAGCGAGAUGACGCUUGAGCGCCCCACUAAGGAUGCCCACGGGCGAUUGGGGCACGG [U23G G42A] has a Kd of 60.7 nM.
Work on CCCAACGACUGCCGAGCGAGAUGACGCUUGAGCGCCCCACUUAGGAUGCCCACGGGCGAUUGGGGCACGG [U23G G42U] yielded a Kd of 13.1 nM.
Work on CCCAACGACUGCCGAGCGAGAUGACGCUUGAGCGCCCCACUGAAGAUGCCCACGGGCGAUUGGGGCACGG [U23G G44A] yielded a Kd of 68.6 nM.
With CCCAACGACUGCCGAGCGAGAUGACGCUUGAGCGCCCCACUGAUGAUGCCCACGGGCGAUUGGGGCACGG [U23G G44U] the Kd was 6.93 nM.
In the case of CCCAACGACUGCCGAGCGAGAUGACGCUUGAGCGCCCCACUGAGGAUGCCCACGGGCGAGUGGGGCACGG [U23G U60G], the Kd is reported as 4.68 nM.
With CCCAACGACUGCCGAGCGAGAUGACGCUUGAGCGCCCCACUGAGGAUGCCCACGGGCGAAUGGGGCACGG [U23G U60A] the Kd was 12.9 nM.
CCCAACGACUGCCGAGCGAGAUGACGCUUGAGCGCCCCACUGAGGAUGCCCACGGGCGACUGGGGCACGG [U23G U60C] gave a Kd of 11.9 nM.
Variant CCCAACGACUGCCGAGCGAGAUUGCGCUUGAGCGCCCCACUGAGGAUGCCCACGGGCGGUUGGGGCACGG [A24G A59G] has a Kd of 36.5 nM.
With CCCAACGACUGCCGAGCGAGAUGACGCUUGAGCGCCCCACAGAGGAUGCCCACGGGCGAUUGGGGCACGG [U23G U41A] the Kd was 66.7 nM.
For CCCAACGACUGCCGAGCGAGAUGACGCUUGAGCGCCCCACCGAGGAUGCCCACGGGCGAUUGGGGCACGG [U23G U41C], the Kd was 93.8 nM.
Work on CCCAACGACUGCCGAGCGAGAUGACGCUUGAGCGCCCCACGGAGGAUGCCCACGGGCGAUUGGGGCACGG [U23G U41G] yielded a Kd of 5.48 nM.
Work on CCCAACGACUGCCGAGCGAGAUUGCGCUUGAGCGCCCCACUGAGGAUGCCCACGGGCGAUUGGGGCACGG [A24G] yielded a Kd of 5.47 nM.
CCCAACGACUGCCGAGCGAGAUUCCGCUUGAGCGCCCCACUGAGGAUGCCCACGGGCGAUUGGGGCACGG [A24C] showed a Kd of 5.86 nM.
In the case of CCCAACGACUGCCGAGCGAGAUGACGCUUGAGCGCCCCACUGAGGAUGCCCACAGGCGAUUGGGGCACGG [U23G G54A], the Kd is reported as 14.4 nM.
CCCAACGACUGCCGAGCGAGAUGACGCUUGAGCGCCCCACUGAGGAUGCCCACUGGCGAUUGGGGCACGG [U23G G54U] was tested, and the Kd was 11.1 nM.
CCCAACGACUGCCGAGCGAGAUGACGCUUGAGCGCCCCACUGAGGAUGCCCACGGUCGAUUGGGGCACGG [U23G G56U] showed a Kd of 5.61 nM.
With CCCAACGACUGCCGAGCGAGAUGACGCUUGAGCGCCCCACUGAGGAUGCCCACGGACGAUUGGGGCACGG [U23G G56A] the Kd was 8.2 nM.
For CCCAACGACUGCCGAGCGAGAUUGCGCUUGAGCGCCCCUCUGAGGAUGCCCACGGGCGAUUGGGGCACGG [A24G A39U], the Kd was 29.5 nM.
For CCCAACGACUGCCGAGCGAGAUUGCGCUUGAGCGCCCCGCUGAGGAUGCCCACGGGCGAUUGGGGCACGG [A24G A39G], the Kd was 10.2 nM.
With CCCAACGACUGCCGAGCGAGAUGACGCUAGAGCGCCCCACUGAGGAUGCCCACGGGCGAUUGGGGCACGG [U23G U29A] the Kd was 5.6 nM.
In the case of CCCAACGACUGCCGAGCGAGAUGACGCUCGAGCGCCCCACUGAGGAUGCCCACGGGCGAUUGGGGCACGG [U23G U29C], the Kd is reported as 5.67 nM.
With CCCAACGACUGCCGAGCGAGAUGACGCUGGAGCGCCCCACUGAGGAUGCCCACGGGCGAUUGGGGCACGG [U23G U29G] the Kd was 5.13 nM.
CCCAACGACUGCCGAGCGAGAUUGCGCUUGAGCGCCCCACUGGGGAUGCCCACGGGCGAUUGGGGCACGG [A24G A43G] gave a Kd of 27.9 nM.
CCCAACGACUGCCGAGCGAGAUUGCGCUUGAGCGCCCCACUGUGGAUGCCCACGGGCGAUUGGGGCACGG [A24G A43U] showed a Kd of 55.4 nM.
CCCAACGACUGCCGAGCGAGAUGACGCUUGAGCGCCCCACUGAGUAUGCCCACGGGCGAUUGGGGCACGG [U23G G45U] gave a Kd of 6.11 nM.
CCCAACGACUGCCGAGCGAGAUGACGCUUGAGCGCCCCACUGAGAAUGCCCACGGGCGAUUGGGGCACGG [U23G G45A] was tested, and the Kd was 19.3 nM.
CCCAACGACUGCCGAGCGAGAUGACGCUUGAGCGCCCCACUGAGGAUGCCCACGGGCGAUUUGGGCACGG [U23G G62U] gave a Kd of 9.09 nM.
Variant CCCAACGACUGCCGAGCGAGAUGACGCUUGAGCGCCCCACUGAGGAUGCCCACGGGCGAUUAGGGCACGG [U23G G62A] has a Kd of 15.5 nM.
CCCAACGACUGCCGAGCGAGAUGACGCUUGAGCGCCCCACUGAGGAUGCCCACGUGCGAUUGGGGCACGG [U23G G55U] gave a Kd of 8.32 nM.
For CCCAACGACUGCCGAGCGAGAUGACGCUUGAGCGCCCCACUGAGGAUGCCCACGCGCGAUUGGGGCACGG [U23G G55C], the Kd was 6.97 nM.
For CCCAACGACUGCCGAGCGAGAUGACGCUUGAGCGCCCCACUGAGGAUGCCCACGAGCGAUUGGGGCACGG [U23G G55A], the Kd was 7.34 nM.
Variant CCCAACGACUGCCGAGCGAGAUUGCGCUUGAGCGCCCCAGUGAGGAUGCCCACGGGCGAUUGGGGCACGG [A24G C40G] has a Kd of 6.34 nM.
CCCAACGACUGCCGAGCGAGAUUGCGCUUGAGCGCCCCACUGAGGAUGCCCGCGGGCGAUUGGGGCACGG [A24G A52G] gave a Kd of 5.14 nM.
With CCCAACGACUGCCGAGCGAGAUUGCGCUUGAGCGCCCCACUGAGGAUGCCCUCGGGCGAUUGGGGCACGG [A24G A52U] the Kd was 14.2 nM.
CCCAACGACUGCCGAGCGAGAUGACGCUUGAGCGCCCCACUGAGGAUGCCCACGGGCGAUUGGCGCACGG [U23G G64C] showed a Kd of 6.24 nM.
For CCCAACGACUGCCGAGCGAGAUGACGCUUGAGCGCCCCACUGAGGAUGCCCACGGGCGAUUGGUGCACGG [U23G G64U], the Kd was 6.13 nM.
Work on CCCAACGACUGCCGAGCGAGAUGACGCUUGAGCGCCCCACUGAGGAUGCCCACGGGCGAUUGGAGCACGG [U23G G64A] yielded a Kd of 6.56 nM.
Work on CCCAACGACUGCCGAGCGAGAUUGCGCUUGAGCGCCCCACUGAGGAUGCCUACGGGCGAUUGGGGCACGG [A24G C51U] yielded a Kd of 8.86 nM.
CCCAACGACUGCCGAGCGAGAUUGCGCUUGAGCGCCCCACUGAGGAUGUCCACGGGCGAUUGGGGCACGG [A24G C49U] was tested, and the Kd was 13.4 nM.

Source: the RNAGym collection of RNA variant scans (doi:10.1038/nmeth.2970)
